Measurements reported in ChEMBL document CHEMBL1157311, “Aurilides B and C, cancer cell toxins from a Papua New Guinea collection of the marine cyanobacterium Lyngbya majuscula” (2006).
The source made the active and inactive calls.

Tests used:
[1] = test system: NCI-H460; test: Cytotoxicity against human NCI-H460 cells after 48 hrs by MTT assay; assay type: functional; details: NCI-H460, 48 h, read-out: LC50 (the source's name)
Procedure, shortened: (§1)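 Cells seeded at 6000/well and grown 24 h, then given test chemicals dissolved in DMSO and diluted in serum-free medium (DMSO under 0.5% final). Viability read by MTT reduction after 48 h exposure; LC50 reported. Method follows Alley et al.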

[2] = Cytotoxicity against mouse Neuro2a cells after 48 hrs by MTT assay; assay type: functional; details: N2a, read-out: LC50 (the source's name); procedure, shortened: as §1
[3] = test system: A10; test: Disruption of microfilament in rat A10 cells at 2.9 uM after 24 hrs by rhodamine-phalloidin assay; assay type: functional, cell-based
Procedure, shortened: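 A-10 smooth muscle cells grown on glass coverslips in BME with 10% fetal calf serum and exposed 24 h. Fixed in 3% paraformaldehyde, permeabilised with 0.2% Triton X-100, reduced with NaBH4, then stained 45 min with 100 nM TRITC-phalloidin for actin and with DAPI for DNA. Microfilament network scored by fluorescence microscopy.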

[4] = Growth inhibition of human HL60(TB) cells; assay type: functional, HL-60(TB)
[5] = test system: K562; test: Growth inhibition of human K562 cells; assay type: functional
[6] = test system: MOLT-4; test: Growth inhibition of human MOLT4 cells; assay type: functional
[7] = Growth inhibition of human RPMI8266 cells; assay type: functional
[8] = test system: SR; test: Growth inhibition of human SR cells; assay type: functional
[9] = test system: A549; test: Growth inhibition of human A549 cells; assay type: functional
[10] = test system: EKVX; test: Growth inhibition of human EKVX cells; assay type: functional
[11] = test system: HOP-62; test: Growth inhibition of human HOP62 cells; assay type: functional
[12] = test system: HOP-92; test: Growth inhibition of human HOP92 cells; assay type: functional
[13] = test system: NCI-H226; test: Growth inhibition of human NCI-H226 cells; assay type: functional
[14] = test system: NCI-H23; test: Growth inhibition of human NCI-H23 cells; assay type: functional
[15] = test system: NCI-H322M; test: Growth inhibition of human NCI-H322M cells; assay type: functional
[16] = test system: NCI-H460; test: Growth inhibition of human NCI-H460 cells; assay type: functional; details: read-out: pLC50 (the source's name) (converted)
[17] = test system: NCI-H522; test: Growth inhibition of human NCI-H522 cells; assay type: functional
[18] = test system: COLO 205; test: Growth inhibition of human COLO205 cells; assay type: functional
[19] = test system: HCC 2998; test: Growth inhibition of human HCC2998 cells; assay type: functional
[20] = test system: HCT-116; test: Growth inhibition of human HCT116 cells; assay type: functional
[21] = test system: HCT-15; test: Growth inhibition of human HCT15 cells; assay type: functional
[22] = test system: HT-29; test: Growth inhibition of human HT29 cells; assay type: functional
[23] = test system: KM12; test: Growth inhibition of human KM12 cells; assay type: functional
[24] = test system: SW-620; test: Growth inhibition of human SW620 cells; assay type: functional; details: read-out: pLC50 (the source's name) (converted)
[25] = test system: SF-268; test: Growth inhibition of human SF268 cells; assay type: functional
[26] = test system: SF-295; test: Growth inhibition of human SF295 cells; assay type: functional
[27] = test system: SF-539; test: Growth inhibition of human SF539 cells; assay type: functional
[28] = test system: SNB-19; test: Growth inhibition of human SNB19 cells; assay type: functional
[29] = test system: U-251; test: Growth inhibition of human U251 cells; assay type: functional
[30] = test system: LOX IMVI; test: Growth inhibition of human LOX IMVI cells; assay type: functional
[31] = test system: M14; test: Growth inhibition of human M14 cells; assay type: functional
[32] = test system: SK-MEL-2; test: Growth inhibition of human SK-MEL-2 cells; assay type: functional
[33] = test system: SK-MEL-28; test: Growth inhibition of human SK-MEL-28 cells; assay type: functional
[34] = test system: SK-MEL-5; test: Growth inhibition of human SK-MEL-5 cells; assay type: functional
[35] = test system: UACC-257; test: Growth inhibition of human UACC257 cells; assay type: functional
[36] = test system: UACC-62; test: Growth inhibition of human UACC62 cells; assay type: functional
[37] = test system: IGROV-1; test: Growth inhibition of human IGROV1 cells; assay type: functional
[38] = Growth inhibition of human OVACR3 cells; assay type: functional
[39] = Growth inhibition of human OVACR4 cells; assay type: functional
[40] = Growth inhibition of human OVACR5 cells; assay type: functional
[41] = Growth inhibition of human […] cells; assay type: functional
[42] = test system: SK-OV-3; test: Growth inhibition of human SKOV3 cells; assay type: functional
[43] = test system: 786-0; test: Growth inhibition of human 786-0 cells; assay type: functional
[44] = test system: SN12C; test: Growth inhibition of human SN12C cells; assay type: functional
[45] = test system: TK-10; test: Growth inhibition of human TK10 cells; assay type: functional
[46] = test system: ACHN; test: Growth inhibition of human ACHN cells; assay type: functional
[47] = test system: CAKI-1; test: Growth inhibition of human CAKI1 cells; assay type: functional
[48] = test system: UO-31; test: Growth inhibition of human UO31 cells; assay type: functional
[49] = test system: PC-3; test: Growth inhibition of human PC3 cells; assay type: functional
[50] = test system: DU-145; test: Growth inhibition of human DU145 cells; assay type: functional
[51] = test system: SNB-75; test: Growth inhibition of human SNB75 cells; assay type: functional
[52] = test system: MCF7; test: Growth inhibition of human MCF7 cells; assay type: functional
[53] = test system: NCI/ADR-RES; test: Growth inhibition of human NCI/ADR-RES cells; assay type: functional
[54] = test system: MDA-MB-231; test: Growth inhibition of human MDA-MB-231 cells; assay type: functional
[55] = test system: Hs-578T; test: Growth inhibition of human HS578T cells; assay type: functional
[56] = test system: MDA-MB-435; test: Growth inhibition of human MDA-MB-435 cells; assay type: functional
[57] = test system: BT-549; test: Growth inhibition of human BT549 cells; assay type: functional
[58] = test system: T47D; test: Growth inhibition of human T47D cells; assay type: functional
[59] = read-out: pLC50 (the source's name) (converted)

CC/C=C(\C)[C@H]1OC(=O)[C@H](C)N(C)C(=O)[C@H](C(C)C)NC(=O)CN(C)C(=O)[C@H]([C@H](C)CC)N(C)C(=O)[C@H](C(C)C)NC(=O)[C@@H]([C@@H](C)CC)OC(=O)/C(C)=C/C[C@H](O)[C@@H]1C [AURILIDE B]
219 nM: GI50 [34]
3020 nM: CC50 [34, 59]
83200 nM: CC50 [51, 59]
100 nM: CC50 [5, 59]
77600 nM: CC50 [16]
19100 nM: TGI ([52]; read-out: pTGI (converted))
170 nM: TGI ([21]; read-out: pTGI (converted))
40 nM: CC50 [1]
19.9 nM: TGI ([28]; read-out: pTGI (converted))
794 nM: CC50 [25, 59]
10 nM: CC50 [2]
< 10 nM: GI50 ([4]; HL-60) | CC50 ([4]; HL-60, read-out: pLC50 (the source's name) (converted)) | TGI ([4]; HL-60, read-out: pTGI) | GI50 [5] | TGI ([5]; read-out: pTGI) | GI50 [6] | CC50 [6, 59] | TGI ([6]; read-out: pTGI) | GI50 [7] | TGI ([7]; read-out: pTGI) | GI50 [8] | CC50 [8, 59] | TGI ([8]; read-out: pTGI) | GI50 [9] | CC50 [9, 59] | TGI ([9]; read-out: pTGI) | GI50 [10] | CC50 [10, 59] | TGI ([10]; read-out: pTGI) | GI50 [11] | CC50 [11, 59] | TGI ([11]; read-out: pTGI) | GI50 [12] | TGI ([12]; read-out: pTGI) | GI50 [13] | CC50 [13, 59] | TGI ([13]; read-out: pTGI) | GI50 [14] | CC50 [14, 59] | TGI ([14]; read-out: pTGI) | GI50 [15] | TGI ([15]; read-out: pTGI) | GI50 [17] | TGI ([17]; read-out: pTGI) | GI50 [18] | GI50 [19] | CC50 [19, 59] | TGI ([19]; read-out: pTGI) | GI50 [20] | CC50 [20, 59] | TGI ([20]; read-out: pTGI) | GI50 [21] | GI50 [22] | GI50 [23] | GI50 [25] | GI50 [26] | TGI ([26]; read-out: pTGI) | GI50 [27] | CC50 [27, 59] | TGI ([27]; read-out: pTGI) | GI50 [28] | GI50 [29] | TGI ([29]; read-out: pTGI) | GI50 [30] | GI50 [31] | CC50 [31, 59] | TGI ([31]; read-out: pTGI) | GI50 [32] | TGI ([32]; read-out: pTGI) | GI50 [33] | TGI ([33]; read-out: pTGI) | GI50 [35] | CC50 [35, 59] | TGI ([35]; read-out: pTGI) | GI50 [36] | TGI ([36]; read-out: pTGI) | GI50 [37] | TGI ([37]; read-out: pTGI) | GI50 [38] | TGI ([38]; read-out: pTGI) | GI50 [39] | TGI ([39]; read-out: pTGI) | GI50 [40] | CC50 [40, 59] | TGI ([40]; read-out: pTGI) | GI50 [41] | TGI ([41]; read-out: pTGI) | GI50 [42] | GI50 [43] | CC50 [43, 59] | TGI ([43]; read-out: pTGI) | GI50 [44] | GI50 [45] | CC50 [45, 59] | TGI ([45]; read-out: pTGI) | GI50 [46] | GI50 [47] | TGI ([47]; read-out: pTGI) | GI50 [48] | CC50 [48, 59] | TGI ([48]; read-out: pTGI) | GI50 [49] | CC50 [49, 59] | TGI ([49]; read-out: pTGI) | GI50 [50] | CC50 [50, 59] | TGI ([50]; read-out: pTGI) | TGI ([51]; read-out: pTGI) | GI50 [52] | GI50 [53] | CC50 [53, 59] | TGI ([53]; read-out: pTGI) | GI50 [54] | TGI ([54]; read-out: pTGI) | GI50 [56] | TGI ([56]; read-out: pTGI) | GI50 [57] | GI50 [58]
58900 nM: CC50 [12, 59]
708 nM: TGI ([55]; read-out: pTGI (converted))
> 100000 nM: CC50 [7, 59] | CC50 [17, 59] | CC50 [18, 59] | TGI ([18]; read-out: pTGI) | CC50 [21, 59] | CC50 [22, 59] | TGI ([22]; read-out: pTGI) | CC50 [23, 59] | TGI ([23]; read-out: pTGI) | CC50 [24] | CC50 [26, 59] | CC50 [28, 59] | CC50 [32, 59] | CC50 [33, 59] | CC50 [37, 59] | CC50 [39, 59] | CC50 [46, 59] | CC50 [52, 59] | CC50 [55, 59] | CC50 [58, 59]
490 nM: TGI ([34]; read-out: pTGI (converted))
38900 nM: CC50 [42, 59]
active: Activity [3]

CC/C=C(\C)[C@H]1OC(=O)[C@H](C)N(C)C(=O)[C@H](C(C)C)NC(=O)CN(C)C(=O)[C@H]([C@H](C)CC)N(C)C(=O)[C@H](C(C)C)NC(=O)[C@@H](C(C)C)OC(=O)/C(C)=C/C[C@H](O)[C@@H]1C [AURILIDE C]
130 nM: CC50 [1]
50 nM: CC50 [2]
